# Only some compounds are listed: those with a hit (about 1.5% of all), similar ones and a draw of the others.
# dFosB activator: mouse delta FosB homodimer activation; AID 493131; purified delta FosB, TAMRA-CDK5 oligo fluorescence polarization; percent of positive-control signal above neutral wells; activation, % at 25 µM; P13346; actives 0.99% (n = 340,000);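 active = mean activation above about 17%, with every replicate also reaching it, limit read from the data, passing the limit was not always enough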
# MLL AF4-AF9 inh: MLL-AF4/AF9 protein interaction inhibition. actives 0.47% (n = 350,000). inhibition, % at 10 µM. AlphaScreen, biotin-AF4 peptide binding to FLAG-AF9. P42568;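 active = every replicate reaching a set inhibition limit, whatever the replicate mean, cut at about 25% in these data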;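 note: 0% = plate neutral control median and 100% = total signal loss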
# RAD52 anneal inh: RAD52 (human) annealing inhibition | recombinant RAD52 DNA annealing, FRET fluorescence | AID 651710 | actives 0.46% (n = 360,000) | inhibition, % at 18.7 µM;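 active = every replicate showing at least 50% inhibition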
# RAD54 branch: inhibitors of human RAD54 branch migration; inhibition, % at 10.4 µM; actives 0.14% (n = 360,000); Q92698; RAD54 Holliday junction branch migration, FAM/BHQ fluorescence;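 active = mean normalized replicate activity at least 40 and at least half of replicates scoring 40 or more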;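 note: 0% = median of neutral control wells and 100% = median of positive control wells; inhibitors cause a drop in the FAM fluorescence signal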
# Target sequence (Q92698 whole entry, looked up): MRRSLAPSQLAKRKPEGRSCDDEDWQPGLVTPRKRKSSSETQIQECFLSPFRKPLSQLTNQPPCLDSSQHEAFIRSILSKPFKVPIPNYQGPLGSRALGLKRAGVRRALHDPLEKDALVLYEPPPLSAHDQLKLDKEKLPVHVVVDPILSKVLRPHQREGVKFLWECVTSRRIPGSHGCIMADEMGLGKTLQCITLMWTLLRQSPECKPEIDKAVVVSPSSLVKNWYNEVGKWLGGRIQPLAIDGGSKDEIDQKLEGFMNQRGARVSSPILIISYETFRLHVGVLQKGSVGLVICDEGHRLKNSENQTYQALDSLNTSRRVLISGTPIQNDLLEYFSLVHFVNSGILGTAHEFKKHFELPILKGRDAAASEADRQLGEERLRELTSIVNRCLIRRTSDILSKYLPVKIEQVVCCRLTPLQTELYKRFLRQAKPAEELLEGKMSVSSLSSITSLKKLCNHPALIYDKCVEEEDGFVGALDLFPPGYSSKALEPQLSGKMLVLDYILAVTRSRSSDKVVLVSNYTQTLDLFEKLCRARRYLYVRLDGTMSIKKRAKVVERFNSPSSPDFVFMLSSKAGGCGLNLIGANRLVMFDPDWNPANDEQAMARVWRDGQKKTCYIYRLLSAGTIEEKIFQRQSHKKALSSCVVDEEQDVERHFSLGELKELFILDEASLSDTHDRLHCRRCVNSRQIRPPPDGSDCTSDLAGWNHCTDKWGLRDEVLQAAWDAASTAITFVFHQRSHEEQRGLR
# S100A4 MyoIIA: S100A4-myosin IIA interaction inhibition | P26447 | AID 652163 | inhibition, % at 10.7 µM | actives 0.14% (n = 360,000) | S100A4/TAMRA-MyoIIA peptide fluorescence polarization;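 active = mean inhibition of at least 70% across replicates, with every replicate also reaching that level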
#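 incubation = readout 5 min after mixing, signal stable up to 60 min | system = S100A4 monomer protein | buffer or medium = HEPES pH 7.2 with CaCl2, KCl, NaCl, DTT, Triton | benchmarks = neutral control DMSO, positive control TFP | also added = fluorescent myosin IIA peptide, 5 nM | compound dosing = one concentration per compound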
# An asterisk follows results filed as active; i = inactive; ? = inconclusive; nt = not tested or not shown; + = active, no number; ! = a repeat was not active.
SMILES,dFosB activator,MLL AF4-AF9 inh,RAD52 anneal inh,RAD54 branch,S100A4 MyoIIA
COc1ccc2c3c([nH]c2c1)[C@@H](CO)NCC31CCN(Cc2ccc(F)cc2)CC1,nt,nt,72*,nt,nt
O=C(Nc1cc(F)ccc1F)N[C@@H]1CC[C@H](CCn2cc(C3CC3)nn2)O[C@H]1CO,nt,-1,-7,4,10
CN1C(=CC=C2C=C(I)C(=O)C(I)=C2)C(C)(C)c2ccccc21,175*,-2,-16,-20,-1
COc1ccc(CN(C)C[C@@H]2Oc3ccc(NC(=O)Nc4ccc(OC)cc4)cc3C(=O)N([C@@H](C)CO)C[C@H]2C)cc1,nt,5,16,62*,-11
Cc1cc2nc(-c3ccc(SCC(=O)N4CCOCC4)nc3)[nH]c2cc1C,11,nt,nt,2,nt
Cc1ccc(S(=O)(=O)N2CCN(C(=O)COC(=O)c3ccc(Cl)nc3)CC2)c(C)c1,32*,-13,-9,1,1
OC[C@@H]1[C@@H](c2ccccc2)C2(CN(Cc3cccnc3)C2)N1Cc1ccncc1,nt,26*,-27,nt,15
COc1ccc(-c2ccc3c(c2)[C@@H]2[C@@H](CCN2C(=O)C2CCC2)[C@H](CO)N3C)cc1,nt,33*,29,nt,nt
Cc1ccc(Nc2ncnc(N)n2)cc1C,-5,-3,-2,nt,5
COc1ccc(CNC(=O)c2ccc3c(=O)n(-c4ccccc4)c(=O)[nH]c3c2)cc1,1,nt,nt,19,nt
COc1cc2nc3occc3c(OC)c2cc1OC,3,-4,25,37,-4
C=CCN=c1scc(-c2ccccc2)n1/N=C/c1ccccn1,-5,28*,-94,-6,0
COc1ccc(NC(=O)N(C)C[C@H]2Oc3ccc(N(C)C)cc3C(=O)N([C@@H](C)CO)C[C@@H]2C)cc1,nt,1,4,-3,103*
C[C@@H]1CCCCO[C@@H](CN(C)Cc2ccc(C(=O)O)cc2)[C@H](C)CN([C@@H](C)CO)C(=O)c2cc(NC(=O)c3ccncc3)ccc2O1,nt,-3,104*,-1,4
C[C@@H]1CN([C@H](C)CO)S(=O)(=O)c2ccc(C#Cc3ccccc3)cc2O[C@@H]1CN(C)C(=O)CN(C)C,nt,20,68*,17,-6
CCC(CNc1cc(OC)cc2cccnc12)NC1CCCCC1 (stereo unspecified),-8,56*,36,nt,140*
Brc1ccc(C2=Nc3cccc4cccc(c34)N2)o1,23*,2,-12,nt,26
N=C(N)SCc1cn(-c2ccccc2)nc1-c1ccc(Br)cc1,-118,33*,38,nt,10
COc1cc(CN2C[C@@H]3N[C@H](C2)C3c2ccc(-c3cccc(OC)c3)cc2)cc(OC)c1 (stereo partly specified),nt,26*!,59*,nt,-22
O=C(Nc1ccc(Cl)c(Cl)c1)N[C@@H]1CC[C@@H](CCn2cc(C3CC3)nn2)O[C@H]1CO,nt,2,-4,-5,3
Cc1ccnc(Nc2nc(-c3ccc(O)c(O)c3)cs2)c1,0,41*,3,14,0
Cc1ccc(CCNC(=O)Cn2ncc3c([nH]c4ccccc43)c2=O)cc1,6,-2,-6,4,3
O=C(Nc1ccc(NS(=O)(=O)c2ccccc2)cc1)c1ccccc1,?,-1,-4,-9,-1
C[C@H](CO)N1C[C@H](C)[C@H](CN(C)Cc2ccccc2)Oc2ccc(NC(=O)CCN3CCOCC3)cc2C1=O,nt,0,-6,0,5
Cc1ccc(S(=O)(=O)N(C)C[C@H]2OCCCC[C@@H](C)Oc3ccc(NC(=O)Nc4ccccc4)cc3C(=O)N([C@@H](C)CO)C[C@H]2C)cc1,nt,1,-33,-2,-3
SMILES,dFosB activator,MLL AF4-AF9 inh,RAD52 anneal inh,RAD54 branch,S100A4 MyoIIA
Cc1ccc(C)c(N(C(=O)c2csnn2)C(C(=O)NC2CCCCC2)c2ccccn2)c1 (stereo unspecified),-11,37*,-6,-3,-5
COc1cc(/C=C(/C(=O)O)c2ccc(-c3ccccc3)cc2)cc(OC)c1OC,-2,1,-11,-1,-3
CC(Oc1ncnc2ccccc12)C(=O)Nc1cccc(S(=O)(=O)N2CCOCC2)c1 (stereo unspecified),-3,29*,-14,-1,1
CO[C@H]1CN(C)C(=O)c2ccc(NC(=O)Nc3cc(Cl)cc(Cl)c3)cc2OC[C@H](C)NC[C@H]1C,nt,18,54*,5,9
Cc1ccc(S(=O)(=O)Nc2ccc3c(c2)C(=O)N([C@H](C)CO)C[C@H](C)[C@@H](CN(C)Cc2ccc(C(=O)O)cc2)OCCCC[C@@H](C)O3)cc1,nt,-3,11,1,0
NC(=O)C1CCN(C2=C(NS(=O)(=O)c3ccc(Br)cc3)C(=O)c3ccccc3C2=O)CC1,-4,32*,0,0,-3
COC(=O)CCCCC1SCC2NC(=O)NC21O (stereo unspecified),-6,54*,-34,nt,0
CC(C)NC(=O)N(C)C[C@H]1Oc2ccc(NS(=O)(=O)c3ccc(Cl)cc3)cc2CC(=O)N([C@H](C)CO)C[C@H]1C,nt,-3,3,-2,-1
C[C@@H]1CCCCO[C@@H](CN(C)S(=O)(=O)c2ccccc2)[C@@H](C)CN([C@@H](C)CO)C(=O)c2cc(NC(=O)c3ccncc3)ccc2O1,nt,-3,-8,-1,10
CCN(CC)CCn1c2ccccc2c2cnc(N=CN(C)C)c(C#N)c21,29*,nt,nt,97*,nt
CN(C)CCCN(C(=O)c1cc(Cl)sc1Cl)c1nc2cc3c(cc2s1)OCO3,12,28*,37,26,-3
Cc1ccc(OCC(O)CNC2CCCC2)c(C)c1 (stereo unspecified),0,-2,-5,6,-10
C[C@@H]1CCCCO[C@@H](CN(C)C(=O)CCCN(C)C)[C@@H](C)CN([C@@H](C)CO)C(=O)c2cc(NC(=O)c3ccccc3)ccc2O1,nt,1,-7,5,7
O=C(Nc1ccc(N2CCCCCC2)cc1)c1ccc[nH]1,-2,34*,4,-2,-5
C[C@H](NC(=O)[C@@H]1[C@@H](CO)[C@@H]2Cn3c(cccc3=O)[C@@H]2N1S(C)(=O)=O)c1ccccc1,nt,-2,-1,-2,16
CN(C)S(=O)(=O)c1cccc(-c2csc(=Nc3ccccc3)n2CCCN2CCOCC2)c1,-7,32*,5,-4,-3
COc1cccc(C2CC(=O)NC(SC)=C2C#N)c1 (stereo unspecified),-10,25*,-2,-2,-5
C[C@H](NC(=O)N(C)C[C@@H]1OCc2ccccc2-c2c(n(C)c3ccccc23)C(=O)N([C@@H](C)CO)C[C@@H]1C)c1ccccc1,nt,2,5,-2,5
